# Where “and” joins values, the source holds several entries; their conditions need not be identical. Identical values can stand only once. Calls of active or inactive are those of the source. The calls are words filed in the database; no cut-off is given here.
# Tests used:
# [1] = target: T1, Vitamin D3 receptor (Homo sapiens) (UniProt P11473); test: Induction of differentiation of human HL60 promyelocytes to monocytes; assay type: functional
# T1 sequence (whole entry): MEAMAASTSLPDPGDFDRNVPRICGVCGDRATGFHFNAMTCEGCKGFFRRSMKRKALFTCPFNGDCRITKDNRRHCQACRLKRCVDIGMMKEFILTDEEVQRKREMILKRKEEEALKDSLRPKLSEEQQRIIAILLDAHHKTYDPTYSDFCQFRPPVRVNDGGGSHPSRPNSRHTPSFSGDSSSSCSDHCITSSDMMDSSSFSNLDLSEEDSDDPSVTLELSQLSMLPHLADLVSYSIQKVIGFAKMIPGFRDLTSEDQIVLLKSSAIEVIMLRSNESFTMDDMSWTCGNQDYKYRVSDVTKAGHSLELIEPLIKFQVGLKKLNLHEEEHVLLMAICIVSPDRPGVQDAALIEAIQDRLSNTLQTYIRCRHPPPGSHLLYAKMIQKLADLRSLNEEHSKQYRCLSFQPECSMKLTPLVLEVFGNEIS
# [2] = target: T2, Vitamin D3 receptor (Rattus norvegicus) (UniProt P13053); test: Induction of vitamin D mediated transactivation in rat ROS17/2.8 cell luciferase assay; assay type: functional
# T2 sequence (whole entry): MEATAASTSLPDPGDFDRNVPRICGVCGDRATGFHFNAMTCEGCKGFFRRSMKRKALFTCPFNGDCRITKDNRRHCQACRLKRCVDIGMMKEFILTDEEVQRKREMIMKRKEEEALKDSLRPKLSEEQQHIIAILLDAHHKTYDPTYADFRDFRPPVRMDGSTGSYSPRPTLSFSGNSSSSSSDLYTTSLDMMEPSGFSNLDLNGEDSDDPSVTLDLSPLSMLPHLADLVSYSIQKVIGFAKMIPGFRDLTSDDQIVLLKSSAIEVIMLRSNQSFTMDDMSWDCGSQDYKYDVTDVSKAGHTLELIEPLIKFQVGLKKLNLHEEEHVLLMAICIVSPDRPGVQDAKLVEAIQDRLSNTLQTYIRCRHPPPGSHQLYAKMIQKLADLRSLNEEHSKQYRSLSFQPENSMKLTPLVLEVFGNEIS
# Outline: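 ROS 17/2.8 cells stably carrying a 24-hydroxylase promoter-luciferase reporter were dosed over a concentration range. Luciferase was measured by luminometer 16 h later.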
# Mus musculus = test: Increase of calcium level in po dosed CD1 mouse serum; assay type: functional, organism-based
# Outline: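 Female CD-1 mice, 6-7 weeks, on 0.47% Ca diet, acclimated 5-7 days. Single gastric gavage dose formulated in Neobee oil with 5% ethanol at 4 mL/kg. Serum calcium measured by atomic absorption at several timepoints after dosing, including day 3.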
# Rattus norvegicus [3] = test: Calcium mobilization in vitamin D deficient ip dosed Sprague-Dawley rat bone; assay type: functional, organism-based
# Outline: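 Rats depleted of vitamin D and kept on 0.02% Ca diet; four consecutive daily ip doses in 0.1 mL 1,2-propanediol/ethanol (95:5). Serum drawn 24 h after last dose; calcium by atomic absorption with 0.1% lanthanum chloride; rise in serum calcium taken as bone calcium mobilization.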
# Rattus norvegicus [4] = test: Calcium mobilization in vitamin D deficient ip dosed Sprague-Dawley rat
ED50 [1],ED50 [2] [nM],Compound,Activity (Mus musculus),Activity (Rattus norvegicus [3]),Activity (Rattus norvegicus [4])
3 nM and 1.3 nM,0.042,C[C@H](CCCC(C)(C)O)C1CCC2/C(=C/C=C3C[C@@H](O)C(=CCCO)[C@H](O)C3)CCC[C@@]21C (stereo partly drawn),Active,Active,Active
–,0.0065,C[C@@H](CCCC(C)(C)O)C1CCC2/C(=C/C=C3C[C@@H](O)C(=CCCO)[C@H](O)C3)CCC[C@@]21C (stereo partly drawn),–,Active,Active
4.7 nM,3.8,COCOCCC=C1[C@H](O)CC(=C/C=C2\CCC[C@@]3(C)C2CCC3[C@H](C)CCCC(C)(C)O)C[C@H]1O (stereo partly drawn),Active,Active,Active

# Source: ChEMBL document CHEMBL1147668, “New 2-alkylidene 1alpha,25-dihydroxy-19-norvitamin D3 analogues of high intestinal activity: synthesis and biological evaluation of 2-(3'-alkoxypropylidene) and 2-(3'-hydroxypropylidene) derivatives” (J Med Chem, 2006)
